Laboratory results published in ChEMBL document CHEMBL1136952, “Inhibition of staphyloxanthin virulence factor biosynthesis in Staphylococcus aureus: in vitro, in vivo, and crystallographic results” (J Med Chem, 2009).

How the values were obtained:
[1] = molecular target: T1, 4,4'-diapophytoene synthase (Staphylococcus aureus, UniProt A9JQL9); assay: Inhibition of Staphylococcus aureus histidine tagged dehydrosqualene synthase expressed in Escherichia coli BL21 (DE3) cells by continuous spectrophotometric assay
T1 sequence (A9JQL9 whole entry): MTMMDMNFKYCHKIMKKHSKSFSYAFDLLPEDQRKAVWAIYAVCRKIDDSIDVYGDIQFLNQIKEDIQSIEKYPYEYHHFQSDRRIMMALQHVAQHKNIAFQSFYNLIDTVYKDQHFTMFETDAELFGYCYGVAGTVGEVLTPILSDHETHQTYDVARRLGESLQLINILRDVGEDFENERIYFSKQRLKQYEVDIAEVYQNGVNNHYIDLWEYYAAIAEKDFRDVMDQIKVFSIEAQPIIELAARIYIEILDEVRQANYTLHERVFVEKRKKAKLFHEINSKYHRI
Summary of the method: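 His-tagged CrtM purified on Ni-NTA. Compounds were preincubated with 2 μg enzyme for 30 min at 20 °C. Phosphate release was followed continuously by a coupled spectrophotometric assay. IC50 came from a dose-response fit, and Ki was derived from IC50, substrate concentration and the CrtM kinetic constant.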

NCI-H460 = assay: Cytotoxicity against human NCI-H460 cells after 4 days by MTT assay; format: cell-based; conditions: NCI-H460, 96 h
Summary of the method: (§1)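 Cell lines from the National Cancer Institute, grown in RPMI-1640 with 10% FBS and 2 mM L-glutamine at 37 °C, 5% CO2. Seeded 5000 cells/well with compound half-log serially diluted (0.316 mM to 0.1 pM). Incubated 4 days. Viability read by MTT. IC50 from dose-response fit of OD data.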

Staphylococcus aureus = assay: Inhibition of staphyloxanthin biosynthesis in Staphylococcus aureus isolate Pig1 after 72 hrs by spectrophotometry; format: functional, organism-based; conditions: isolate Pig1, PIG1, 72 h
Summary of the method: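 Bacteria were grown in Todd-Hewitt broth with compound for 72 h, in duplicate. Cells were then centrifuged and washed twice in PBS. Pigment was extracted with MeOH and read by OD at 450 nm. IC50 came from a dose-response fit of the OD data.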

MCF7 = assay: Cytotoxicity against human MCF7 cells after 4 days by MTT assay; format: cell-based; conditions: MCF7, 96 h; summary of the method: as §1
Squalene synthase = molecular target: T2, Squalene synthase (Homo sapiens, UniProt P37268); assay: Inhibition of human recombinant squalene synthase expressed in Escherichia coli cells assessed as conversion of [3H]FPP to squalene by liquid scintillation
T2 sequence (P37268 whole entry): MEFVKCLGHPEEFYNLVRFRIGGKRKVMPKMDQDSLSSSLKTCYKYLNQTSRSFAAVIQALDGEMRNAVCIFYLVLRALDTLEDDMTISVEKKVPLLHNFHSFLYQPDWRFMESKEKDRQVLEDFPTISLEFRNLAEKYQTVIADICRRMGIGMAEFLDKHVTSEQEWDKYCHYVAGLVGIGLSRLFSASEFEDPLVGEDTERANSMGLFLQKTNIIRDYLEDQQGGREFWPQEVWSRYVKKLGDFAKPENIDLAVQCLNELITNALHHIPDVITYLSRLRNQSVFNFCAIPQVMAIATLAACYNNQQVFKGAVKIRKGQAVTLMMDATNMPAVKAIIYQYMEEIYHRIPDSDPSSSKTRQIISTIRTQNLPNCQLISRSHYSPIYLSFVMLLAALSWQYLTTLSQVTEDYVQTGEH

SF-268 = assay: Cytotoxicity against human SF268 cells after 4 days by MTT assay; format: cell-based; conditions: SF-268, 96 h; summary of the method: as §1

Structure (SMILES)	Ki [1] [nM]	IC50 (NCI-H460) [µM]	IC50 (Staphylococcus aureus) [µM]	IC50 (MCF7) [µM]	IC50 (Squalene synthase) [nM]	IC50 (SF-268) [µM]
CN(CCCc1cccc(Oc2ccccc2)c1)C(=O)CP(=O)(O)O	910	> 300	8.6	> 300	1000	> 300
O=C(CCCCc1cccc(Oc2ccccc2)c1)CP(=O)(O)O	> 7000	191	28	135	20000	
O=C(CP(=O)(O)O)NCCCCc1cccc(Oc2ccccc2)c1	5300	> 300	35	> 300	> 30000	> 300
O=C(CP(=O)(O)O)NCCCc1ccc(-c2ccccc2)cc1	810	> 300	5	> 300	> 30000	> 300
O=C(O)CC(=O)NCCCc1cccc(Oc2ccccc2)c1	> 7000	306	200	283	> 30000	306
O=C(CP(=O)([O-])[O-])NCCCc1cccc(Oc2ccccc2)c1.[K+].[K+]		> 300	0.008	> 300	530	> 300
O=C(CP(=O)(O)O)OCCCc1cccc(Oc2ccccc2)c1	5700	86	> 500	69	> 30000	
O=C(CP(=O)(O)O)N(O)CCCc1cccc(Oc2ccc(Cl)c(Cl)c2)c1	320	> 300	0.042	> 300	1600	> 300
CC(C)(C(=O)NCCCc1cccc(Oc2ccccc2)c1)P(=O)(O)O	960	> 300	> 500	> 300	520	> 300
O=P(O)(O)CS(=O)(=O)NCCCc1cccc(Oc2ccccc2)c1	> 7000	> 300	> 500	> 300	> 30000	> 300
O=C(NO)C(CCCc1cccc(Oc2ccccc2)c1)P(=O)(O)O (stereo not drawn)	4100	> 300	4.2	> 300	300	> 300
O=C(CP(=O)(O)O)NCCCc1cccc(Oc2ccc(Cl)cc2)c1	70	> 300	0.028	> 300	1100	> 300
Cc1ccc(-c2ccc(CCCN(O)C(=O)CP(=O)(O)O)cc2)cc1	> 7000	284	4.1	266	> 30000	
O=C(CP(=O)(O)O)N(O)CCCc1cccc(Oc2ccccc2)c1	320	> 300	0.11	> 300	30000	> 300
O=C(CP(=O)(O)O)NCCCc1cccc(Oc2ccc(Cl)c(Cl)c2)c1	30	> 300	0.04	> 300	740	> 300
O=C(CS(=O)(=O)O)NCCCc1cccc(Oc2ccccc2)c1	810	> 300	15	> 300	> 30000	> 300
O=C(CP(=O)(O)O)NCCc1cccc(Oc2ccccc2)c1	1500	> 300	3	> 300	6200	> 300
